What all share (assay type): functional
The target of data set [1] is T1, Nitric oxide synthase, inducible (Mus musculus) (UniProt P29477).
T1 sequence (whole entry): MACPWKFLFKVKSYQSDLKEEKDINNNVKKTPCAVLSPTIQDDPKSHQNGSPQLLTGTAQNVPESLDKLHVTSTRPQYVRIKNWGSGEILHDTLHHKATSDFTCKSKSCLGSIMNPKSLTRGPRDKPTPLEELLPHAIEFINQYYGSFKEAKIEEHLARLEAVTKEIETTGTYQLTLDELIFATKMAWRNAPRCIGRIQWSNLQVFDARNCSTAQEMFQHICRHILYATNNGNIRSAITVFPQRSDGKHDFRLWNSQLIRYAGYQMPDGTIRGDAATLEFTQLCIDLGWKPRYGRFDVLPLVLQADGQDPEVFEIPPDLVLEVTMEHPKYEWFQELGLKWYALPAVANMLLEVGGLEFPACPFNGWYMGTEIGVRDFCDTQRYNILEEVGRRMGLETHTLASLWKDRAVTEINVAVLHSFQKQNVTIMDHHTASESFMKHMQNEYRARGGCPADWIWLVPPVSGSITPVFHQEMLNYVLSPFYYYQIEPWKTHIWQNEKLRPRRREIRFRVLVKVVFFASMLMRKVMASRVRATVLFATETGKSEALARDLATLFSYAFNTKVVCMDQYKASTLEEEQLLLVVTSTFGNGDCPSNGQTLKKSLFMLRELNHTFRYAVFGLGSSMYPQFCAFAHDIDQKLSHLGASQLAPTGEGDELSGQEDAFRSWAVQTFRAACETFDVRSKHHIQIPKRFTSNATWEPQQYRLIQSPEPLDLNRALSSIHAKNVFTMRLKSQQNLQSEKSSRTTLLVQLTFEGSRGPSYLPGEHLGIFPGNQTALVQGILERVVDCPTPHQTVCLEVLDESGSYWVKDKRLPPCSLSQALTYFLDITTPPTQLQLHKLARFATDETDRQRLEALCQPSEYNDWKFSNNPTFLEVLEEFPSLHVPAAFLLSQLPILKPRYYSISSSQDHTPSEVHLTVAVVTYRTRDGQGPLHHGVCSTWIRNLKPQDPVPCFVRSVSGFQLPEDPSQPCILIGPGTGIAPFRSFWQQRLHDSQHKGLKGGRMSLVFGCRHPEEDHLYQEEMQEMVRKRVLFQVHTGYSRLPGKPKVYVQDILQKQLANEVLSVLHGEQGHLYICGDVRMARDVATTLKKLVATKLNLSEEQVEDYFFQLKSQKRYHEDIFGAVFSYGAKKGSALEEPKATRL
As to the kind of experiment: (§1) Compound was evaluated for the kinetic constants for Nitric Oxide formation from oxidation by NOS II. Summed up:
(§2)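 Recombinant purified NOS II was run in the hemoglobin assay at 37 °C in 50 mM HEPES pH 7.4 with NADPH, BH4, SOD, catalase and DTT, over varying substrate concentrations. Initial NO-formation rates gave saturation kinetics. Km (μM) and kcat (min⁻¹) were derived from Lineweaver-Burk plots, and kcat/Km is expressed in μM⁻¹ min⁻¹.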

The target of data set [2] is T1, Nitric oxide synthase, inducible (Mus musculus). The data set is described as follows: Formation of Nitric Oxide by Nitric Oxide synthase II(% relative to NOHA). Put shortly: (§3)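 Purified recombinant NOS (5–50 nM) at 37 °C in 50 mM HEPES pH 7.4 with 1 mM test compound, 1 mM NADPH, 100 μM BH4, 100 U/mL SOD, 100 U/mL catalase, 12–15 μM oxyhemoglobin and 5 mM DTT. NOS I and NOS III runs also contained 1 mM CaCl2 and 10 μg/mL calmodulin. NO was read spectrophotometrically as oxyhemoglobin-to-methemoglobin conversion. Initial rates are given as % of the NOHA rate.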

Data set [3] has as its target Nitric oxide synthase 1 (Homo sapiens) (UniProt P29475). The data set is described as follows: Formation of Nitric Oxide by Nitric Oxide synthase I(% relative to NOHA). Put shortly: as §3
Data set [4] in a line: Ratio between Km (uM) and Kcat (1/min) was determined. Put shortly:
as §2

Data set [5] concerns the target T2, Nitric oxide synthase 3 (Homo sapiens) (UniProt P29474).
T2 sequence (whole entry): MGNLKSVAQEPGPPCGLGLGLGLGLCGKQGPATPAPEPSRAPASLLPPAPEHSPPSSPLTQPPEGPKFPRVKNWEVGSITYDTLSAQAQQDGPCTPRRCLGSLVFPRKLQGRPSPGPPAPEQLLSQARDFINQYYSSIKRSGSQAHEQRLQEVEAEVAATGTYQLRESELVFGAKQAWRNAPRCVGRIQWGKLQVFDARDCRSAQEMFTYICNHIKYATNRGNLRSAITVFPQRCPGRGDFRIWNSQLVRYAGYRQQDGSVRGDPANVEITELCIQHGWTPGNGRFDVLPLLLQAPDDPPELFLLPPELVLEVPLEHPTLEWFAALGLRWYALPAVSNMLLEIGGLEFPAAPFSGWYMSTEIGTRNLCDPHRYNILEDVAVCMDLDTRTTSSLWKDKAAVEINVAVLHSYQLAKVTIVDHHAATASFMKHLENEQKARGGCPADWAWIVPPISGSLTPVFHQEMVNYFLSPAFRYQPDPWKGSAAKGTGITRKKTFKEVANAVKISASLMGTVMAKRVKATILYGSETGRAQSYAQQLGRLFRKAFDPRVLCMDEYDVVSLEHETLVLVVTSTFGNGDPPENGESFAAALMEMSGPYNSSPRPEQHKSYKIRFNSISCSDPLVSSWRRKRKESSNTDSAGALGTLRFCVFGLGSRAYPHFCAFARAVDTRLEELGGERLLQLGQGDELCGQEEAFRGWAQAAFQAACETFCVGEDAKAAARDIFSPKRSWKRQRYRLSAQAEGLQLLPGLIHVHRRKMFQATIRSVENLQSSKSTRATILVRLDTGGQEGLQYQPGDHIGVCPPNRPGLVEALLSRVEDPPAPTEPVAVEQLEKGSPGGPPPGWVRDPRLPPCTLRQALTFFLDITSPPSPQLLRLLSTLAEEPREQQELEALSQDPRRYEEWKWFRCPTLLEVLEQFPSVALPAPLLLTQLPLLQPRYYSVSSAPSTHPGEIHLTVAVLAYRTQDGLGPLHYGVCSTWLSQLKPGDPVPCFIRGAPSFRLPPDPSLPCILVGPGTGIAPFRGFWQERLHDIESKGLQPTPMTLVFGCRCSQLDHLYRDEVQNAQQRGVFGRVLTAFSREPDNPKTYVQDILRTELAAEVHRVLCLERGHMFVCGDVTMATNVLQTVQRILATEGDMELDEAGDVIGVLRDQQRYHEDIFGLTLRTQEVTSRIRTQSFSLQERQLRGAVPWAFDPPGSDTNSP
The data set is described as follows: Formation of Nitric Oxide by Nitric Oxide synthase III(% relative to NOHA). Put shortly:
as §3

Substrate in data set [6]: CCCCC/N=C(/N)NO
The description is as §1. Put shortly: as §2

Substrate in data set [7]: CCCCN/C(N)=N/O
The data set is described as §1. Put shortly:
as §2

Substrate in data set [8]: N/C(=N/CCCC(N)C(=O)O)NO
Described as §1. Summed up:
as §2

Substrate in data set [9]: N/C(=N/CCCCC(N)C(=O)O)NO
The description is as §1. Put shortly: as §2

Substrate in data set [10]: N=C(NO)Nc1ccc(Cl)cc1
Described as §1. Summed up:
as §2

Nitric oxide synthase 1 (Homo sapiens), sequence (P29475 whole entry): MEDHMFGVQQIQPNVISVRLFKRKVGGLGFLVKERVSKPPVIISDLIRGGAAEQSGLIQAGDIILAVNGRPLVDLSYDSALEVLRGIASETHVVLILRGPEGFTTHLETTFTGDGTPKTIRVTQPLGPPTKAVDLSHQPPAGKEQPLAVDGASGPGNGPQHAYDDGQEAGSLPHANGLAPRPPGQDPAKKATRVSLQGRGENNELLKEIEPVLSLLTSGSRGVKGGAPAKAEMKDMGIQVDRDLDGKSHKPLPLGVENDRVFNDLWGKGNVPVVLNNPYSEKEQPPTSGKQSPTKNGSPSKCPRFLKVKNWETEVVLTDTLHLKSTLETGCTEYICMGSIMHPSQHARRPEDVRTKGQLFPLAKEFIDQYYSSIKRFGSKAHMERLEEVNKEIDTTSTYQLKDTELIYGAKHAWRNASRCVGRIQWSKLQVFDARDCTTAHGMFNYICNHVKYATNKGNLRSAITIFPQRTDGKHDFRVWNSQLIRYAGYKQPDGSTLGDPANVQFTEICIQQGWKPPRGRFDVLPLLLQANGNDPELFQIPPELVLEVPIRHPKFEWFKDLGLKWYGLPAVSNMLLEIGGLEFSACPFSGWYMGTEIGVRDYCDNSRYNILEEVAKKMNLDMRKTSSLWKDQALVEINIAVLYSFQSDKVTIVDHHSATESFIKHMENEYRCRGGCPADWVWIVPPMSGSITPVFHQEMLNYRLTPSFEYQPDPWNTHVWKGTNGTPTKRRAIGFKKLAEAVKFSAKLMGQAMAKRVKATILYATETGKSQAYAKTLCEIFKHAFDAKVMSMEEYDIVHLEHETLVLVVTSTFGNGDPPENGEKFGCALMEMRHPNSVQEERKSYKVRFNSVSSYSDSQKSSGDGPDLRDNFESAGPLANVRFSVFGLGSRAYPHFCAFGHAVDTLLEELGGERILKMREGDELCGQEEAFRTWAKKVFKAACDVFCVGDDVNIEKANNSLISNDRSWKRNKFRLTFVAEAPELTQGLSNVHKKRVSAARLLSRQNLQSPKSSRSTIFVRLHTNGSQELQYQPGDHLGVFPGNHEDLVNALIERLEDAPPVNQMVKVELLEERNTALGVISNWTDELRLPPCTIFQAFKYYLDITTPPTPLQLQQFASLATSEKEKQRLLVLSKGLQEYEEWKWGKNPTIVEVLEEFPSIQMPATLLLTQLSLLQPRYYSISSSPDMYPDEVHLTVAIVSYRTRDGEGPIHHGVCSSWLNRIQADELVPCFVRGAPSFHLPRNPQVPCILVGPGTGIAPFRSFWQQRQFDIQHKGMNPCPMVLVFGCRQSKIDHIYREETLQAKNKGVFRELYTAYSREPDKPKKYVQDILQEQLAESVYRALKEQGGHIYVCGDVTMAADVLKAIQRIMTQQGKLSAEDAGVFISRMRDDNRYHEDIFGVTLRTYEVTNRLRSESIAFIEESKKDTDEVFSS

In turn, `N/C(=N/CCCC(N)C(=O)O)NO` (stereo unspecified) displayed a k cat in [1] of 480 min⁻¹. Moreover, the Initial rates in data set [2], in data set [3] and in data set [5] was 100 in each case. The k cat/Km in data set [4] came out at 12 µM⁻¹ min⁻¹.
For `CCCCN/C(N)=N/O`, in data set [1], the k cat is 320 min⁻¹. Moreover, the Initial rates in [2] turned out to be 68; in data set [3] it was 65; in data set [5], 41. The k cat/Km in [4] came to 5.8 µM⁻¹ min⁻¹.
For `NC(=NCCC(N)C(=O)O)NO` (stereo unspecified), the Initial rates in data set [2], in [3] and in data set [5] was less than 0.5 in each case.
On to `N/C(=N/CCCCC(=O)O)NO`, for which the figures for the Initial rates in data set [2], in data set [3] and in data set [5] were 1, less than 0.5 and 2, respectively.
On to `NC(=NCCCC(=O)O)NO`, for which the Initial rates in data set [2], in data set [3] and in data set [5] was less than 0.5 in each case.
`N/C(=N/CCCCC(N)C(=O)O)NO` (stereo unspecified) returned a k cat in [1] of 410 min⁻¹. The Initial rates in data set [2] amounted to 55; in data set [3], 82; in data set [5], 70. Moreover, the k cat/Km in data set [4] amounted to 2.8 µM⁻¹ min⁻¹.
On to `N=C(NO)Nc1ccc(Cl)cc1`, for which the k cat in [1] amounted to 100 min⁻¹. Besides, the k cat/Km in data set [4] was determined as 0.2 µM⁻¹ min⁻¹.
`CCC/N=C(/N)NO`: the Initial rates in [2] was 15; in [3] it was 36; in [5], 41.
`CCCCC/N=C(/N)NO` yielded a k cat in [1] of 280 min⁻¹. Moreover, the Initial rates in data set [2] is 25; in data set [3], 34; in data set [5], less than 0.5. Besides, the k cat/Km in data set [4] is 0.9 µM⁻¹ min⁻¹.
On to `NCCCC/N=C(/N)NO`, for which the figures for the Initial rates in data set [2], in data set [3] and in data set [5] were 8, 2 and less than 0.5, respectively.
Taken in the same sequence, the figures for `N/C(=N/CC(N)C(=O)O)NO` (stereo unspecified) were less than 0.5, less than 0.5 and less than 0.5.
For the molecule `NCCCN/C(N)=N/O`, the Initial rates in data set [2], in data set [3] and in data set [5] was less than 0.5 each time.
On to `CCCCCC/N=C(/N)NO`, for which the Initial rates in data set [2] was 1; in data set [3], 2; in [5], less than 0.5.

B1: Nitric oxide synthase, inducible (Mus musculus), P29477 (protein)
chain: MACPWKFLFKVKSYQSDLKEEKDINNNVKKTPCAVLSPTIQDDPKSHQNGSPQLLTGTAQNVPESLDKLHVTSTRPQYVRIKNWGSGEILHDTLHHKATSDFTCKSKSCLGSIMNPKSLTRGPRDKPTPLEELLPHAIEFINQYYGSFKEAKIEEHLARLEAVTKEIETTGTYQLTLDELIFATKMAWRNAPRCIGRIQWSNLQVFDARNCSTAQEMFQHICRHILYATNNGNIRSAITVFPQRSDGKHDFRLWNSQLIRYAGYQMPDGTIRGDAATLEFTQLCIDLGWKPRYGRFDVLPLVLQADGQDPEVFEIPPDLVLEVTMEHPKYEWFQELGLKWYALPAVANMLLEVGGLEFPACPFNGWYMGTEIGVRDFCDTQRYNILEEVGRRMGLETHTLASLWKDRAVTEINVAVLHSFQKQNVTIMDHHTASESFMKHMQNEYRARGGCPADWIWLVPPVSGSITPVFHQEMLNYVLSPFYYYQIEPWKTHIWQNEKLRPRRREIRFRVLVKVVFFASMLMRKVMASRVRATVLFATETGKSEALARDLATLFSYAFNTKVVCMDQYKASTLEEEQLLLVVTSTFGNGDCPSNGQTLKKSLFMLRELNHTFRYAVFGLGSSMYPQFCAFAHDIDQKLSHLGASQLAPTGEGDELSGQEDAFRSWAVQTFRAACETFDVRSKHHIQIPKRFTSNATWEPQQYRLIQSPEPLDLNRALSSIHAKNVFTMRLKSQQNLQSEKSSRTTLLVQLTFEGSRGPSYLPGEHLGIFPGNQTALVQGILERVVDCPTPHQTVCLEVLDESGSYWVKDKRLPPCSLSQALTYFLDITTPPTQLQLHKLARFATDETDRQRLEALCQPSEYNDWKFSNNPTFLEVLEEFPSLHVPAAFLLSQLPILKPRYYSISSSQDHTPSEVHLTVAVVTYRTRDGQGPLHHGVCSTWIRNLKPQDPVPCFVRSVSGFQLPEDPSQPCILIGPGTGIAPFRSFWQQRLHDSQHKGLKGGRMSLVFGCRHPEEDHLYQEEMQEMVRKRVLFQVHTGYSRLPGKPKVYVQDILQKQLANEVLSVLHGEQGHLYICGDVRMARDVATTLKKLVATKLNLSEEQVEDYFFQLKSQKRYHEDIFGAVFSYGAKKGSALEEPKATRL
For orientation: Km means the substrate concentration at which the rate is half of its maximum. Consider B1, for which the Km came to 310 µM in data set [6]; 55 µM in data set [7]; 40 µM in [8]; 146 µM in data set [9]; 500 µM in [10].

These data come from ChEMBL document CHEMBL1134763, “Oxidation of N(omega)-hydroxyarginine analogues by NO-synthase: the simple, non amino acid N-butyl N'-hydroxyguanidine is almost as efficient an NO precursor as N(omega)-hydroxyarginine” (J Med Chem, 2001).
